Assay results reported in ChEMBL document CHEMBL6177937, “Design, synthesis, and biological evaluation of novel thiazole derivatives as PI3K/mTOR dual inhibitors” (RSC Med Chem, 2024).

Experiments:
SK-MEL-5 = experiment: Growth inhibition of human SK-MEL-5 cells measured after 48 hrs by SRB assay; type: functional
How it was run: (§1)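 NCI 60-line SRB screen: cells seeded […], grown 24 h at 37°C, 5% CO2, then exposed 48 h to five concentrations (10-fold or ½-log dilutions from DMSO stock). Adherent cells fixed with cold TCA (final 10%), suspension cells with 80% TCA (final 16%); SRB stained, read at 515 nm. GI50 from time-zero, control and treated absorbances.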

[1] = test system: Panel NCI-60 (60 carcinoma cell lines); experiment: Antiproliferative activity against human NCI-60 cells assessed as growth inhibition at 10 uM measured after 48 hrs by SRB assay relative to control; type: functional; conditions: read-out: GI
How it was run: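 NCI screen: cells seeded at […] per well and preincubated 24 h (37°C, 5% CO2). Compound stocks in DMSO, tested at a single 10 μM. Exposure 48 h. Adherent cells fixed with cold TCA (10% final), suspension cells with 16% TCA. SRB stain read at 515 nm. Percent growth inhibition reported against time-zero and untreated controls.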

T47D = experiment: Growth inhibition of human T47D cells measured after 48 hrs by SRB assay; type: functional; how it was run: as §1
NCI/ADR-RES = experiment: Growth inhibition of human NCI/ADR-RES cells measured after 48 hrs by SRB assay; type: functional
How it was run: (§2)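 NCI 60-line format with five concentrations (10-fold or ½-log serial dilutions) from DMSO stocks in medium with 50 μg/mL gentamicin. Cells preincubated 24 h, then exposed 48 h at 37°C, 5% CO2. Time-zero plates TCA-fixed. SRB absorbance read at 515 nm. GI50 taken from [(Ti−Tz)/(C−Tz)]×100 = 50. Out-of-range values are expressed as > or < the highest or lowest concentration tested.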

RXF 393 = experiment: Growth inhibition of human RXF 393 cells measured after 48 hrs by SRB assay; type: functional; how it was run: as §1
OVCAR-4 = experiment: Growth inhibition of human OVCAR-4 cells measured after 48 hrs by SRB assay; type: functional; how it was run: as §2
SK-MEL-28 = experiment: Growth inhibition of human SK-MEL-28 cells measured after 48 hrs by SRB assay; type: functional; how it was run: as §1
HL-60 [2] = experiment: Induction of apoptosis in human HL-60 cells assessed as early apoptotic cells measured after 24 hrs by Annexin-V/propidium iodide staining based flow cytometry (reference value: 0.61%); type: functional
OVCAR-3 = experiment: Growth inhibition of human OVCAR-3 cells measured after 48 hrs by SRB assay; type: functional; how it was run: as §2
HCC 2998 = experiment: Growth inhibition of human HCC 2998 cells measured after 48 hrs by SRB assay; type: functional; how it was run: as §2
MDA-MB-435 = experiment: Growth inhibition of human MDA-MB-435 cells measured after 48 hrs by SRB assay; type: functional; how it was run: as §2
OVCAR-5 = experiment: Growth inhibition of human OVCAR-5 cells measured after 48 hrs by SRB assay; type: functional; conditions: for CC50: read-out: LC50 (the source's name); how it was run: as §2
SK-MEL-2 = experiment: Growth inhibition of human SK-MEL-2 cells measured after 48 hrs by SRB assay; type: functional; how it was run: as §1
RPMI-8226 = experiment: Growth inhibition of human RPMI-8226 cells measured after 48 hrs by SRB assay; type: functional; how it was run: as §1
COLO 205 = experiment: Growth inhibition of human COLO 205 cells measured after 48 hrs by SRB assay; type: functional; how it was run: as §2
LOX IMVI = experiment: Growth inhibition of human LOX IMVI cells measured after 48 hrs by SRB assay; type: functional; conditions: for CC50: read-out: LC50 (the source's name); how it was run: as §2
HL-60 [3] = experiment: Induction of apoptosis in human HL-60 cells assessed as necrotic cells measured after 24 hrs by Annexin-V/propidium iodide staining based flow cytometry (reference value: 0.61%); type: functional
[4] = target: Serine/threonine-protein kinase mTOR (Homo sapiens, UniProt P42345); experiment: Inhibition of recombinant human N-terminal FLAG-tagged mTOR (1362 to end residues) expressed in baculovirus infected Sf21 insect cells using ULight-4E-BP1 as substrate measured after 30 mins by LANCE ultra assay
K562 = experiment: Growth inhibition of human K562 cells measured after 48 hrs by SRB assay; type: functional; how it was run: as §2
786-0 = experiment: Growth inhibition of human 786-0 cells measured after 48 hrs by SRB assay; type: functional; conditions: for CC50: read-out: LC50 (the source's name); how it was run: as §2
TK-10 = experiment: Growth inhibition of human TK-10 cells measured after 48 hrs by SRB assay; type: functional; how it was run: as §1
HCT-116 = experiment: Growth inhibition of human HCT-116 cells measured after 48 hrs by SRB assay; type: functional; how it was run: as §2
UACC-62 = experiment: Growth inhibition of human UACC-62 cells measured after 48 hrs by SRB assay; type: functional; how it was run: as §1
NCI-H322M = experiment: Growth inhibition of human NCI-H322M cells measured after 48 hrs by SRB assay; type: functional; how it was run: as §2
HL-60 [5] = experiment: Growth inhibition of human HL-60 cells measured after 48 hrs by SRB assay; type: functional; conditions: for CC50: read-out: LC50 (the source's name); how it was run: as §2
SNB-19 = experiment: Growth inhibition of human SNB-19 cells measured after 48 hrs by SRB assay; type: functional; how it was run: as §1
MOLT-4 = experiment: Growth inhibition of human MOLT-4 cells measured after 48 hrs by SRB assay; type: functional; how it was run: as §2
KM12 = experiment: Growth inhibition of human KM12 cells measured after 48 hrs by SRB assay; type: functional; how it was run: as §2
SF-268 = experiment: Growth inhibition of human SF-268 cells measured after 48 hrs by SRB assay; type: functional; how it was run: as §1
IGROV-1 = experiment: Growth inhibition of human IGROV-1 cells measured after 48 hrs by SRB assay; type: functional; how it was run: as §2
MCF7 = experiment: Growth inhibition of human MCF7 cells measured after 48 hrs by SRB assay; type: functional; how it was run: as §2
SK-OV-3 = experiment: Growth inhibition of human SK-OV-3 cells measured after 48 hrs by SRB assay; type: functional; how it was run: as §1

SMILES: CCOc1cc(/C=N/Nc2nc(-c3cccc([N+](=O)[O-])c3)cs2)ccc1O
- GI50 (SK-MEL-5): 2.73 µM
- TGI (SK-MEL-5): 9.14 µM
- inhibition of growth at 10 µM [1]: 112%
- GI50 (T47D): 3.69 µM
- TGI (T47D): 16.3 µM
- GI50 (NCI/ADR-RES): 2.72 µM
- TGI (NCI/ADR-RES): 8.59 µM
- GI50 (RXF 393): 1.89 µM
- TGI (RXF 393): 4.82 µM
- GI50 (OVCAR-4): 2.41 µM
- TGI (OVCAR-4): 8.05 µM
- GI50 (SK-MEL-28): 2.27 µM
- TGI (SK-MEL-28): 5.97 µM
- Activity (HL-60 [2]): 31.19%
- GI50 (OVCAR-3): 2.31 µM
- TGI (OVCAR-3): 4.43 µM
- GI50 (HCC 2998): 3.43 µM
- TGI (HCC 2998): 19.8 µM
- GI50 (MDA-MB-435): 2.7 µM
- TGI (MDA-MB-435): 9.14 µM
- GI50 (OVCAR-5): 3.79 µM
- TGI (OVCAR-5): 16.2 µM
- CC50 (OVCAR-5): 51.3 µM
- GI50 (SK-MEL-2): 2.48 µM
- TGI (SK-MEL-2): 6.75 µM
- GI50 (RPMI-8226): 3.03 µM
- TGI (RPMI-8226): > 100 µM
- GI50 (COLO 205): 16.4 µM
- TGI (COLO 205): 38.7 µM
- GI50 (LOX IMVI): 1.73 µM
- TGI (LOX IMVI): 3.59 µM
- CC50 (LOX IMVI): 7.46 µM
- Activity (HL-60 [3]): 4.93%
- IC50 [4]: 0.221 µM
- GI50 (K562): 3.05 µM
- TGI (K562): 34.3 µM
- GI50 (786-0): 2.75 µM
- TGI (786-0): 8.68 µM
- CC50 (786-0): 81.8 µM
- GI50 (TK-10): 4.42 µM
- TGI (TK-10): 16.1 µM
- GI50 (HCT-116): 2.34 µM
- TGI (HCT-116): 5.83 µM
- GI50 (UACC-62): 2.39 µM
- TGI (UACC-62): 6.56 µM
- GI50 (NCI-H322M): 4.32 µM
- TGI (NCI-H322M): 16.9 µM
- GI50 (HL-60 [5]): 2.32 µM
- TGI (HL-60 [5]): 7.84 µM
- CC50 (HL-60 [5]): > 100 µM
- GI50 (SNB-19): 3.35 µM
- TGI (SNB-19): 20.8 µM
- GI50 (MOLT-4): 1.74 µM
- TGI (MOLT-4): 5.94 µM
- GI50 (KM12): 1.94 µM
- TGI (KM12): 3.63 µM
- GI50 (SF-268): 3.45 µM
- TGI (SF-268): 27.4 µM
- GI50 (IGROV-1): 2.46 µM
- TGI (IGROV-1): 7.23 µM
- GI50 (MCF7): 2.86 µM
- TGI (MCF7): 10.9 µM
- GI50 (SK-OV-3): 3.36 µM
- TGI (SK-OV-3): 27.8 µM

SMILES: O=[N+]([O-])c1cc(/C=N/Nc2nc(-c3ccc(Cl)cc3)cs2)ccc1Cl
- GI50 (SK-MEL-5): 10.3 µM
- TGI (SK-MEL-5): 24.5 µM
- inhibition of growth at 10 µM [1]: 66%
- GI50 (T47D): 1.8 µM
- TGI (T47D): 3.81 µM
- GI50 (NCI/ADR-RES): 16.8 µM
- TGI (NCI/ADR-RES): 41.5 µM
- GI50 (RXF 393): 11.9 µM
- TGI (RXF 393): 30.6 µM
- GI50 (OVCAR-4): 8.25 µM
- TGI (OVCAR-4): 35.9 µM
- GI50 (SK-MEL-28): 17.2 µM
- TGI (SK-MEL-28): 46.4 µM
- Activity (HL-60 [2]): 23.62%
- GI50 (OVCAR-3): 1.73 µM
- TGI (OVCAR-3): 3.13 µM
- GI50 (HCC 2998): 1.87 µM
- TGI (HCC 2998): 3.55 µM
- GI50 (MDA-MB-435): 23.2 µM
- TGI (MDA-MB-435): 98.3 µM
- GI50 (OVCAR-5): 23 µM
- TGI (OVCAR-5): 78.2 µM
- CC50 (OVCAR-5): > 100 µM
- GI50 (SK-MEL-2): 24 µM
- TGI (SK-MEL-2): 81.5 µM
- GI50 (RPMI-8226): 2.31 µM
- TGI (RPMI-8226): 6.29 µM
- GI50 (COLO 205): 15.4 µM
- TGI (COLO 205): 29.7 µM
- GI50 (LOX IMVI): 3.91 µM
- TGI (LOX IMVI): > 100 µM
- CC50 (LOX IMVI): > 100 µM
- Activity (HL-60 [3]): 3.64%
- IC50 [4]: 0.896 µM
- GI50 (K562): 5.86 µM
- TGI (K562): 66.4 µM
- GI50 (786-0): 19.8 µM
- TGI (786-0): 61.3 µM
- CC50 (786-0): > 100 µM
- GI50 (TK-10): 28.1 µM
- TGI (TK-10): 84 µM
- GI50 (HCT-116): 16.3 µM
- TGI (HCT-116): 36.6 µM
- GI50 (UACC-62): 11.1 µM
- TGI (UACC-62): 26 µM
- GI50 (NCI-H322M): 3.23 µM
- TGI (NCI-H322M): 13.7 µM
- GI50 (HL-60 [5]): 2.29 µM
- TGI (HL-60 [5]): 7.43 µM
- CC50 (HL-60 [5]): > 100 µM
- GI50 (SNB-19): 10.5 µM
- TGI (SNB-19): 24.2 µM
- GI50 (MOLT-4): 3.43 µM
- TGI (MOLT-4): 24.1 µM
- GI50 (KM12): 1.88 µM
- TGI (KM12): 3.58 µM
- GI50 (SF-268): 8.44 µM
- TGI (SF-268): 31.8 µM
- GI50 (IGROV-1): 13.6 µM
- TGI (IGROV-1): 37.4 µM
- GI50 (MCF7): 1.79 µM
- TGI (MCF7): 3.81 µM
- GI50 (SK-OV-3): 21.8 µM
- TGI (SK-OV-3): 65 µM
